Experimental findings from ChEMBL document CHEMBL3085701, “Optimization of novel indole-2-carboxamide inhibitors of neurotropic alphavirus replication” (J Med Chem, 2013) are described below.

In data set [1] the test system is Western equine encephalitis virus. Description: Antiviral activity against Western equine encephalomyelitis virus infected in human BE(2)-C cells assessed as inhibition of viral RNA replication after 18 to 20 hrs by luciferase reporter gene assay. The format is functional, cell-based.
A short description of data set [2]: Therapeutic index, ratio of CC50 for human BE(2)-C cells to IC50 for Western equine encephalitis virus. To be noted: read-out: Ratio CC50/IC50.
The target of data set [3] is MDR1 (ABCB1, P-glycoprotein) (Homo sapiens, UniProt P08183). The data set can be described thus: Inhibition of human MDR1 expressed in MDCK2 cells assessed as increase of rhodamine 123 uptake at 30 uM up to 240 mins relative to control. The format is ADME, cell-based, MDCK-II. To be noted: MDCK2 cells expressing human MDR1, probe rhodamine 123. An outline of the steps:
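Confluent MDR1-MDCKII cells (human Pgp-transfected) given fresh DMEM with 10 μM rhodamine 123, plus vehicle, tariquidar (5 μM) or compound (30 μM). Uptake at 37°C from 1 to 240 min, stopped by ice-cold PBS washes. Fluorescence read at ex 525/em 560-640 nm. Result expressed as % of same-day tariquidar effect, (Cav−Cveh)*100/(Ctar−Cveh). Triplicates on ≥3 occasions.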

Data set [4] can be described thus: Cytotoxicity against human BE(2)-C cells after 18 to 20 hrs by MTT assay. The format is cell-based.
Data set [5] in a line: Cytotoxicity against human BE(2)-C cells assessed as cell viability at 25 uM after 24 hrs by MTT assay relative to control. The following applies: read-out: Activity. The format is cell-based.
A further data set deals with Fort Morgan virus. The data set can be described thus: Antiviral activity against Fort Morgan virus infected in human BE(2)-C cells assessed as reduction of viral titer at 25 uM after 24 hrs by plaque reduction assay (reference value: 47.1 +/- 10.5 x 10^6 pfu/ml). The format is functional.
The nature of data set [6]: Half life in Balb-C mouse liver microsomes. The format is ADME, Microsome. An outline of the steps:
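Compound incubated with Balb-C mouse liver microsomes, and half-life determined for oxidative metabolism. Values are means of ≥2 independent incubations.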

Data set [7] is described as follows: Kinetic solubility of the compound. The format is physicochemical.
In data set [8] the test system is Brain. Description: Drug level in C57BL/6 mouse brain at 20 mg/kg, ip after 12 hrs. The format is ADME, organism-based. Details: dose 20 mg/kg, route intraperitoneal. The following applies: in vivo, BLD = below limit of detection. The method in brief: (§1)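 Female C57BL/6 mice were given a single IP dose in 2% sterile DMSO/PBS. At each time point, duplicate mice had blood taken by cardiac puncture. They were then perfused with PBS, and the cerebrum was harvested and flash frozen on dry ice. Brain drug levels were quantified by LC/MS/MS and reported as ng/g; BLQ means below the limit of quantitation.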

Data set [9] in a line: Plasma concentration in C57BL/6 mouse at 20 mg/kg, ip after 2 hrs. The format is ADME, organism-based. Details: dose 20 mg/kg, route intraperitoneal. An outline of the steps: (§2)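 C57BL/6 female mice given a single IP injection of compound in 2% sterile DMSO/PBS, at the stated dose. Duplicate mice per time point. Blood taken by cardiac puncture into EDTA and plasma separated. Cerebrum harvested after PBS perfusion and flash-frozen. Drug quantified by LC/MS/MS as ng/mL plasma or ng/g brain.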

The nature of data set [10]: Drug level in C57BL/6 mouse brain at 20 mg/kg, ip after 30 mins. The format is ADME, organism-based. Details: dose 20 mg/kg, route intraperitoneal. The following applies: read-out: Drug uptake. An outline of the steps:
as §2

In data set [11] the test system is Western equine encephalitis virus. Description: Antiviral activity against Western equine encephalomyelitis virus infected in human BE(2)-C cells assessed as reduction of viral titer at 25 uM after 24 hrs by plaque reduction assay (reference value: 25.7 +/- 5.2 x 10^6 pfu/ml). The format is functional.
Data set [12] is described as follows: Plasma concentration in C57BL/6 mouse at 20 mg/kg, ip after 30 mins. The format is ADME, organism-based. The arrangement: dose 20 mg/kg, route intraperitoneal. The method in brief: as §2
Data set [13] deals with Brain. The data set can be described thus: Drug level in C57BL/6 mouse brain at 20 mg/kg, ip after 2 hrs. The format is ADME, organism-based. Details: dose 20 mg/kg, route intraperitoneal. To be noted: in vivo, BLD = below limit of detection. An outline of the steps: as §1
Data set [14] relates to Plasma. Description: Plasma concentration in C57BL/6 mouse at 20 mg/kg, ip after 12 hrs. The arrangement: dose 20 mg/kg, route intraperitoneal. The following applies: in vivo, BLD = below limit of detection. The format is ADME, organism-based. The method in brief:
as §2

Data set [15] concerns Brain. Description: Drug level in C57BL/6 mouse brain at 30 mg/kg, ip after 12 hrs. The arrangement: dose 30 mg/kg, route intraperitoneal. The format is ADME, organism-based. The following applies: in vivo, BLD = below limit of detection. The method in brief: as §1
Data set [16] is described as follows: Plasma concentration in C57BL/6 mouse at 30 mg/kg, ip after 30 mins. The format is ADME, organism-based. Details: dose 30 mg/kg, route intraperitoneal. An outline of the steps: as §2
Data set [17] has as its system Brain. The data set can be described thus: Drug level in C57BL/6 mouse brain at 30 mg/kg, ip after 30 mins. To be noted: in vivo, 0.5 h, BLD = below limit of detection. The arrangement: dose 30 mg/kg, route intraperitoneal. The format is ADME, organism-based. The method in brief: as §1
The test system of data set [18] is Plasma. The data set can be described thus: (§3) Plasma concentration in C57BL/6 mouse at 30 mg/kg, ip after 12 hrs. The format is ADME, organism-based. Details: dose 30 mg/kg, route intraperitoneal. The following applies: mouse, in vivo, 12 h, BLD = below limit of detection. The method in brief: as §2
Data set [19] in a line: Plasma concentration in C57BL/6 mouse at 30 mg/kg, ip after 2 hrs. The format is ADME, organism-based. The arrangement: dose 30 mg/kg, route intraperitoneal. An outline of the steps:
as §2

In data set [20] the test system is Brain. The data set can be described thus: Drug level in C57BL/6 mouse brain at 30 mg/kg, ip after 2 hrs. The format is ADME, organism-based. The arrangement: dose 30 mg/kg, route intraperitoneal. To be noted: in vivo, BLD = below limit of detection. An outline of the steps:
as §1

Data set [21] can be described thus: as §3. The format is ADME, organism-based. Details: dose 30 mg/kg, route intraperitoneal. The following applies: C57BL/6, mouse, plasma. The method in brief: as §2

Sequence of MDR1 (ABCB1, P-glycoprotein) (P08183 whole entry): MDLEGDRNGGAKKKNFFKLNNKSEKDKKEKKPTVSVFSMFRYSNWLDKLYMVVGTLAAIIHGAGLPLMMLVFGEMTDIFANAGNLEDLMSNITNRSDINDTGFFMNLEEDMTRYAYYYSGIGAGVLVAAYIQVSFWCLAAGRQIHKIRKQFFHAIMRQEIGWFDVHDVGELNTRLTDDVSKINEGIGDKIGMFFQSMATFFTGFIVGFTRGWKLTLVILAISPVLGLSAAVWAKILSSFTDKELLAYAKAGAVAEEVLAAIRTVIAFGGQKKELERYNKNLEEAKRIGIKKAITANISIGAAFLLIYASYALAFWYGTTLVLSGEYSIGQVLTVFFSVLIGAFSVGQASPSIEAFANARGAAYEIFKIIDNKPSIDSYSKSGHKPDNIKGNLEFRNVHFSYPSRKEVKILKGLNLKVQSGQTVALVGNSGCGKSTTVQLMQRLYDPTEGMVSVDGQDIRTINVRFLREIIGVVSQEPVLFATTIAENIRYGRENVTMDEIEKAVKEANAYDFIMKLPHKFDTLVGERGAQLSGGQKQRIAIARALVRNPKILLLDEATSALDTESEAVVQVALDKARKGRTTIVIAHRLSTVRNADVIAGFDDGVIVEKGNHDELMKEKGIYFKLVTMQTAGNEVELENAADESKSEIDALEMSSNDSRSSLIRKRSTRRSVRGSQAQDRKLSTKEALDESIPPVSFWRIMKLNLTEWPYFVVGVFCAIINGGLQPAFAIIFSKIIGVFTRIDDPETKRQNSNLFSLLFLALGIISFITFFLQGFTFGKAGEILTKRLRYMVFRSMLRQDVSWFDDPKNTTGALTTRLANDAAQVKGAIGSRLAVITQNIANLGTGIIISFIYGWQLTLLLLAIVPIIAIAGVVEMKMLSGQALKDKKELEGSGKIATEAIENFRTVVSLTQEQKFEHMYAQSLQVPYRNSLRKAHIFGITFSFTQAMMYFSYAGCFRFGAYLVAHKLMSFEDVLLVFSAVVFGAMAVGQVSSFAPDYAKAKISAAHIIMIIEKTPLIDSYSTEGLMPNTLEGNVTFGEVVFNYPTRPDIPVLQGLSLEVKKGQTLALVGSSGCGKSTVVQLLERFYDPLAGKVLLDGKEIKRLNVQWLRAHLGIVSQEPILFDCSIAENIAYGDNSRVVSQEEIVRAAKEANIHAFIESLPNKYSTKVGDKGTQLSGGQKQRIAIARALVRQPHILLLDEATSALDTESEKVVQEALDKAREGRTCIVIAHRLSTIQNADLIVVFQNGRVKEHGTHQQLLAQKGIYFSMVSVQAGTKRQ

On to `O=C(NCCc1ccncc1)C1CCN(C(=O)c2cc3ccccc3n2Cc2c(F)cccc2F)CC1`, for which the IC50 in [1] turned out to be 1.3 µM. Moreover, in data set [2], the selectivity ratio amounted to 50. Further, the inhibition at 4 h, 30 µM in [3] was found to be 28.5%. The molecule also displayed a CC50 in data set [4] (be(2)-c) of 34.5 µM.

As for `O=C(NCCc1ccncc1)C1CCN(C(=O)c2cc3ccncc3n2Cc2ccc(Cl)cc2)CC1`, in data set [1], the IC50 came to 4.4 µM. Moreover, the viability at 24 h, 25 µM in data set [5] came out at 66.1%. Moreover, the Activity in the data set with Fort Morgan virus was found to be 69.4 ×10⁶ PFU/ml. In addition, the t1/2 in data set [6] came to 9.1 min. Moreover, the Kinetic_solubility in [7] was determined as 125 µM. The inhibition at 4 h, 30 µM in [3] worked out at 1.2%. Besides, the CC50 in data set [4] (be(2)-c) was 77.1 µM.

As for `O=C(NCCc1ccncc1)C1CCN(C(=O)c2cccn2Cc2ccc(Cl)cc2)CC1`, the Drug uptake result in the data set with Brain [8] and in the data set with Brain [13] was “BLD” throughout. Moreover, in [1], the IC50 was found to be 0.7 µM. The same molecule yielded a concentration at 2 h in [9] of 0.005 µg/mL. In addition, the concentration at 0.5 h in data set [10] came to 19 ng/g; in [12], 0.124 µg/mL. For the same molecule, the Activity in data set [11] was 4.9 ×10⁶ PFU/ml; with Fort Morgan virus, 23.8 ×10⁶ PFU/ml. For the same molecule, the viability at 24 h, 25 µM in [5] stood at 59.1%. The same molecule showed a t1/2 in data set [6] of 2.9 min. The molecule also returned a Kinetic_solubility in data set [7] of 125 µM. Moreover, the inhibition at 4 h, 30 µM in data set [3] is -1.2%. Further, in data set [4] (BE(2)-C cells), the CC50 is > 100 µM. For the same molecule, in the data set on Plasma [14], the Cp entry is “BLD”.

For the molecule `C[C@@H](NC(=O)C1CCN(C(=O)c2cc3ccccc3n2Cc2ccc(Cl)cc2)CC1)c1ccccc1`, the Drug uptake entry with Brain [15], in the data set on Brain [17] and with Brain [20] was “BLD” throughout. For the same molecule, the concentration at 0.5 h in data set [16] stood at 0.01 µg/mL. The IC50 in data set [1] stood at 6.5 µM. The Cp entry with Plasma [18] is recorded as “BLD”. Besides, the values for the Activity (in data set [11]; in the data set with Fort Morgan virus) were 8.8 ×10⁶ PFU/ml and 39.3 ×10⁶ PFU/ml, respectively. Besides, the viability at 24 h, 25 µM in [5] was 36.7%. In data set [19], this molecule registered a concentration at 2 h of 0.03 µg/mL. Also, in data set [6], the t1/2 is given as 2.1 min. Also, the Kinetic_solubility in data set [7] amounted to 8 µM. The inhibition at 4 h, 30 µM in data set [3] turned out to be 24.4%. For the same molecule, in [4] (BE(2)-C cells), the CC50 is > 100 µM.

With `O=C(NCCc1ccncc1)C1CCN(C(=O)c2cc3ccccc3n2Cc2ccc(Cl)cc2)CC1`, the Drug uptake entry in the data set with Brain [15], in the data set with Brain [17] and with Brain [20] was “BLD” in each case. For the same molecule, the concentration at 0.5 h in data set [16] was 0.059 µg/mL. In addition, the IC50 in data set [1] came to 0.5 µM. The molecule further had a concentration at 12 h in data set [21] of 0.023 µg/mL. Besides, the Activity in [11] is 0.5 ×10⁶ PFU/ml; in the data set with Fort Morgan virus, 4.9 ×10⁶ PFU/ml. For the same molecule, the viability at 24 h, 25 µM in data set [5] was found to be 60.7%. Further, the concentration at 2 h in data set [19] turned out to be 0.079 µg/mL. The molecule further had a t1/2 in data set [6] of 11.5 min. For the same molecule, in [7], the Kinetic_solubility came to 31 µM. The inhibition at 4 h, 30 µM in [3] is 30.9%. In data set [4] (be(2)-c), this molecule yielded a 50% cytotoxic concentration (CC50) of 49.9 µM.

In the case of `CC(NC(=O)C1CCN(C(=O)c2cc3ccccc3n2Cc2ccc(Cl)cc2)CC1)c1ccncc1` (racemic), in data set [1], the IC50 amounted to 2.4 µM. For the same molecule, the Activity in data set [11] turned out to be 0.7 ×10⁶ PFU/ml; in the data set with Fort Morgan virus, 3.7 ×10⁶ PFU/ml. The viability at 24 h, 25 µM in [5] amounted to 63.2%. Moreover, the Kinetic_solubility in [7] was 31 µM. Besides, the inhibition at 4 h, 30 µM in [3] is 43.1%. This molecule also showed a CC50 in data set [4] (be(2)-c) of 90.1 µM.

`NC(=O)c1ncn([C@@H]2O[C@H](CO)[C@@H](O)[C@H]2O)n1` [RIBAVIRIN]: in data set [1], the IC50 was found to be 16 µM. The Activity is given as 9.3 ×10⁶ PFU/ml in data set [11] and 53.5 ×10⁶ PFU/ml with Fort Morgan virus. In data set [5], the viability at 24 h, 25 µM amounted to 32.6%.
